Data taken from ChEMBL document CHEMBL1127484, “5-Aryl-3-(alkylthio)-4H-1,2,4-triazoles as selective antagonists of strychnine-induced convulsions and potential antispastic agents” (J Med Chem, 1994).

Assays:
Mus musculus [1] = experiment: Effective dose required for antagonist activity against 3-mercaptopropionic-acid-induced seizures in mice when administered intraperitoneally; Range is 50-100; type: functional; conditions: ip
Procedure, shortened: (§1)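 CD-1 male mice (18–26 g), groups of 5 or 10, housed individually, dosed ip in distilled H2O or H2O/Tween 80. Convulsant given 30 min later. Strychnine sulfate 2.7 mg/kg ip: protection = no tonic extension >15 min. MES 50 mA, 0.2 s, corneal: no tonic hind-limb extension. PTZ 60 mg/kg iv: no clonic seizures for 2 min. MPA 100 mg/kg iv: no seizures for 5 min. ED50 by quantal analysis from ≥4 doses, ≥10 mice each.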

Mus musculus [2] = experiment: Effective dose required for antagonist activity against maximal electroshock induced seizures in mice when administered intraperitoneally; type: functional; conditions: ip; procedure, shortened: as §1
Mus musculus [3] = experiment: Effective dose required for antagonist activity against pentylenetetrazole-induced seizures in mice when administered intraperitoneally; Range is 25-50; type: functional; conditions: ip; procedure, shortened: as §1
Mus musculus [4] = experiment: Effective dose required for antagonist activity against strychnine induced seizures in mice when administered intraperitoneally; type: functional; conditions: ip; procedure, shortened: as §1
[5] = Dose encompassing the 50% lethal effect was recorded when administered intraperitoneally in mice; type: ADME, organism-based; conditions: mouse, in vivo, ip
Procedure, shortened: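 Deaths were recorded over the 7 days after dosing. The estimated LD50 was taken as the dose range spanning 50% lethality.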

Mus musculus [6] = experiment: Effective dose required for antagonist activity against pentylenetetrazole-induced seizures in mice when administered intraperitoneally; type: functional; conditions: ip; procedure, shortened: as §1
Mus musculus [7] = experiment: Effective dose required for antagonist activity against strychnine induced seizures in mice when administered intraperitoneally; Range is 32-50; type: functional; conditions: ip; procedure, shortened: as §1
Mus musculus [8] = experiment: Effective dose required for antagonist activity against 3-mercaptopropionic-acid induced seizures in mice when administered intraperitoneally; type: functional; conditions: ip; procedure, shortened: as §1

SMILES: CCn1c(SC)nnc1-c1ccc(Cl)cc1
- ED50 (Mus musculus [1]): 100 mg/kg
- ED50 (Mus musculus [2]): > 50 mg/kg
- ED50 (Mus musculus [3]): 50 mg/kg
- ED50 (Mus musculus [4]): 26.7 mg/kg
- LD50 [5]: > 800 mg/kg

SMILES: Cn1c(-c2cccs2)nnc1[S+](C)[O-] (stereo not given)
- ED50 (Mus musculus [2]): > 200 mg/kg
- ED50 (Mus musculus [6]): > 200 mg/kg
- ED50 (Mus musculus [7]): 50 mg/kg
- ED50 (Mus musculus [8]): > 200 mg/kg
- LD50 [5]: > 800 mg/kg
